Values after ≈ are worked out from the molar mass of the structure shown.
Columns and labels:
Assay type in all cases: functional
Haemophilus influenzae [1] = assay: Antimicrobial activity against Haemophilus influenzae clinical isolates assessed as susceptible isolates by broth dilution method
Streptococcus pneumoniae [2] = assay: Antimicrobial activity against Streptococcus pneumoniae clinical isolates assessed as resistant isolates by broth dilution method
Streptococcus pyogenes [3] = assay: Antimicrobial activity against Streptococcus pyogenes clinical isolates by broth dilution method
Streptococcus pyogenes [4] = assay: Antimicrobial activity against Streptococcus pyogenes clinical isolates assessed as resistant isolates by broth dilution method
How it was run: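 S. pyogenes clinical isolates were held at −70°C in duplicate and revived by the hot-loop touching method. MICs were obtained by the CLSI broth microdilution procedure active in the year of study. Resistance was interpreted according to CLSI M100-S19.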

Haemophilus influenzae [5] = assay: Antimicrobial activity against Haemophilus influenzae clinical isolates assessed as resistant isolates by broth dilution method
Streptococcus pneumoniae [6] = assay: Antimicrobial activity against Streptococcus pneumoniae clinical isolates assessed as susceptible isolates by broth dilution method
How it was run: (§1)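 Isolates kept frozen at −70°C in duplicate and revived by hot-loop touching. MICs by the CLSI broth microdilution method active in the year of study, with S. pneumoniae ATCC 49619 as control. Categories assigned with CLSI M100-S19 breakpoints.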

Haemophilus influenzae [7] = assay: Antimicrobial activity against Haemophilus influenzae clinical isolates by broth dilution method
Streptococcus pneumoniae [8] = assay: Antimicrobial activity against Streptococcus pneumoniae clinical isolates assessed as susceptible isolates by PK/PD technique
Haemophilus influenzae [9] = assay: Antimicrobial activity against Haemophilus influenzae clinical isolates assessed as susceptible isolates by PK/PD technique
Streptococcus pyogenes [10] = assay: Antimicrobial activity against Streptococcus pyogenes clinical isolates assessed as susceptible isolates by broth dilution method
How it was run: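 S. pyogenes clinical isolates held at −70°C in duplicate and recovered by hot-loop touching. MICs by the CLSI broth microdilution method in force in the study year, interpreted per CLSI M100-S19.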

Streptococcus pneumoniae [11] = assay: Antimicrobial activity against Streptococcus pneumoniae clinical isolates by broth dilution method
Haemophilus influenzae [12] = assay: Antimicrobial activity against Haemophilus influenzae clinical isolates by based on po dosed broth dilution method
How it was run: (§2)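 H. influenzae clinical isolates were stored at −70°C in duplicate and recovered by the hot-loop touching method without repeated thawing. MICs were determined by CLSI broth microdilution in Haemophilus test medium, following the method current in the study year. Each medium batch was checked for growth support with H. influenzae ATCC 10211. Controls were H. influenzae ATCC 49247 and ATCC 49766 and E. coli ATCC 35218. Categories were assigned per CLSI M100-S19.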

Haemophilus influenzae [13] = assay: Antimicrobial activity against Haemophilus influenzae clinical isolates assessed as susceptible isolates by based on po dosed broth dilution method
How it was run: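 Clinical isolates stored in duplicate at −70°C and recovered by the hot-loop touching method. MICs by the CLSI broth microdilution method current in the study year, in Haemophilus test medium (HTM). Growth support of HTM checked with H. influenzae ATCC 10211. Controls were H. influenzae ATCC 49247 and ATCC 49766 and E. coli ATCC 35218. Susceptibility interpreted per CLSI M100-S19.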

Streptococcus pneumoniae [14] = assay: Antimicrobial activity against Streptococcus pneumoniae clinical isolates assessed as susceptible isolates by based on parenterally dosed broth dilution method; how it was run: as §1
Haemophilus influenzae [15] = assay: Antimicrobial activity against Haemophilus influenzae clinical isolates by based on po dosed PK/PD technique
Streptococcus pneumoniae [16] = assay: Antimicrobial activity against Streptococcus pneumoniae clinical isolates by based on parenterally dosed broth dilution method; how it was run: as §1
Streptococcus pneumoniae [17] = assay: Antimicrobial activity against Streptococcus pneumoniae clinical isolates assessed as susceptible isolates by po dosed PK/PD technique
Streptococcus pneumoniae [18] = assay: Antimicrobial activity against Streptococcus pneumoniae clinical isolates assessed as resistant isolates by based on parenterally dosed broth dilution method in presence of beta-lactamase inhibitor clavulanic acid
How it was run: (§3)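 S. pneumoniae clinical isolates were kept frozen at −70°C in duplicate and recovered by hot-loop touching to avoid repeated freeze-thaw. MICs were measured by CLSI broth microdilution as in force in the study year, with S. pneumoniae ATCC 49619 as control strain. Susceptibility categories were interpreted using CLSI M100-S19 breakpoints.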

Streptococcus pneumoniae [19] = assay: Antimicrobial activity against Streptococcus pneumoniae clinical isolates assessed as susceptible isolates by based on parenterally dosed PK/PD technique
Haemophilus influenzae [20] = assay: Antimicrobial activity against Haemophilus influenzae clinical isolates assessed as resistant isolates by based on po dosed broth dilution method; how it was run: as §2
Streptococcus pneumoniae [21] = assay: Antimicrobial activity against Streptococcus pneumoniae clinical isolates by based on po dosed broth dilution method; how it was run: as §1
Streptococcus pneumoniae [22] = assay: Antimicrobial activity against Streptococcus pneumoniae clinical isolates assessed as susceptible isolates by based on po dosed broth dilution method; how it was run: as §1
Streptococcus pneumoniae [23] = assay: Antimicrobial activity against Streptococcus pneumoniae clinical isolates assessed as resistant isolates by based on po dosed broth dilution method; how it was run: as §3

For `CO/N=C(\C(=O)N[C@@H]1C(=O)N2C(C(=O)O)=C(COC(C)=O)CS[C@H]12)c1csc(N)n1` [CEFOTAXIME], the Activity (Haemophilus influenzae [1]) was 99.9%, the Activity (Streptococcus pneumoniae [2]) was 0.2% and the MIC50 (Streptococcus pyogenes [3]) was no more than 0.015 µg/mL. For the same compound, the MIC90 (Streptococcus pyogenes [3]) was no more than 0.015 µg/mL, the Activity (Streptococcus pyogenes [4]) was 0% and the Activity (Haemophilus influenzae [5]) was 0.1%. For the same compound, the Activity (Streptococcus pneumoniae [6]) was 99.6%, the MIC50 (Haemophilus influenzae [7]) was no more than 0.015 µg/mL and the MIC90 (Haemophilus influenzae [7]) was no more than 0.015 µg/mL. For the same compound, the Activity (Streptococcus pneumoniae [8]) was 99.6%, the Activity (Haemophilus influenzae [9]) was 99.9% and the Activity (Streptococcus pyogenes [10]) was 100%. The MIC50 (Streptococcus pneumoniae [11]) was no more than 0.015 µg/mL and the MIC90 (Streptococcus pneumoniae [11]) was 0.25 µg/mL (≈ 0.549 µM).

`CC[C@H]1OC(=O)[C@H](C)[C@@H](O[C@H]2C[C@@](C)(OC)[C@@H](O)[C@H](C)O2)[C@H](C)[C@@H](O[C@@H]2O[C@H](C)C[C@H](N(C)C)[C@H]2O)[C@](C)(OC)C[C@@H](C)C(=O)[C@H](C)[C@@H](O)[C@]1(C)O` [CLARITHROMYCIN] was tested, and the Activity (Haemophilus influenzae [1]) was 99.3%, the Activity (Streptococcus pneumoniae [2]) was 20.9% and the MIC50 (Streptococcus pyogenes [3]) was no more than 0.015 µg/mL. It also gave an MIC90 (Streptococcus pyogenes [3]) of 2 µg/mL (≈ 2.67 µM), an Activity (Streptococcus pyogenes [4]) of 16.5% and an Activity (Haemophilus influenzae [5]) of 0%. For the same compound, the Activity (Streptococcus pneumoniae [6]) was 78.2%, the MIC50 (Haemophilus influenzae [7]) was 2 µg/mL (≈ 2.67 µM) and the MIC90 (Haemophilus influenzae [7]) was 4 µg/mL (≈ 5.35 µM). The Activity (Streptococcus pneumoniae [8]) was 78.2%, the Activity (Haemophilus influenzae [9]) was 5.1% and the Activity (Streptococcus pyogenes [10]) was 80.9%. For the same compound, the MIC50 (Streptococcus pneumoniae [11]) was no more than 0.015 µg/mL and the MIC90 (Streptococcus pneumoniae [11]) was no less than 128 µg/mL.

For `CC[C@H]1OC(=O)[C@H](C)[C@@H](O[C@H]2C[C@@](C)(OC)[C@@H](O)[C@H](C)O2)[C@H](C)[C@@H](O[C@@H]2O[C@H](C)C[C@H](N(C)C)[C@H]2O)[C@](C)(O)C[C@@H](C)CN(C)[C@H](C)[C@@H](O)[C@]1(C)O` [AZITHROMYCIN], the Activity (Haemophilus influenzae [1]) was 100%, the Activity (Streptococcus pneumoniae [2]) was 20.8% and the MIC50 (Streptococcus pyogenes [3]) was no more than 0.015 µg/mL. For the same compound, the MIC90 (Streptococcus pyogenes [3]) was 2 µg/mL (≈ 2.67 µM), the Activity (Streptococcus pyogenes [4]) was 11.6% and the Activity (Haemophilus influenzae [5]) was 0%. The Activity (Streptococcus pneumoniae [6]) was 77.6%, the MIC50 (Haemophilus influenzae [7]) was 0.25 µg/mL (≈ 0.334 µM) and the MIC90 (Haemophilus influenzae [7]) was 1 µg/mL (≈ 1.34 µM). For the same compound, the Activity (Streptococcus pneumoniae [8]) was 74.3%, the Activity (Haemophilus influenzae [9]) was 23.8% and the Activity (Streptococcus pyogenes [10]) was 81.1%. The MIC50 (Streptococcus pneumoniae [11]) was no more than 0.015 µg/mL and the MIC90 (Streptococcus pneumoniae [11]) was no less than 128 µg/mL.

Compound `CO/N=C(\C(=O)N[C@@H]1C(=O)N2C(C(=O)O)=C(COC(N)=O)CS[C@H]12)c1ccco1` [CEFUROXIME] has an MIC50 (Streptococcus pyogenes [3]) of no more than 0.015 µg/mL, an MIC90 (Streptococcus pyogenes [3]) of no more than 0.015 µg/mL and an MIC50 (Haemophilus influenzae [12]) of 0.5 µg/mL (≈ 1.18 µM). The MIC90 (Haemophilus influenzae [12]) was 1 µg/mL (≈ 2.36 µM), the Activity (Haemophilus influenzae [13]) was 99.3% and the Activity (Streptococcus pneumoniae [14]) was 83.8%. For the same compound, the Activity (Haemophilus influenzae [15]) was 91.4%, the MIC50 (Streptococcus pneumoniae [16]) was no more than 0.015 µg/mL and the MIC90 (Streptococcus pneumoniae [16]) was 1 µg/mL (≈ 2.36 µM). It also gave an Activity (Streptococcus pneumoniae [17]) of 94.5%, an Activity (Streptococcus pneumoniae [18]) of 5.5% and an Activity (Streptococcus pneumoniae [19]) of 99.3%. It also gave an Activity (Haemophilus influenzae [20]) of 0.1%, an MIC50 (Streptococcus pneumoniae [21]) of no more than 0.015 µg/mL and an MIC90 (Streptococcus pneumoniae [21]) of 1 µg/mL (≈ 2.36 µM). It also gave an Activity (Streptococcus pneumoniae [22]) of 94.5% and an Activity (Streptococcus pneumoniae [23]) of 1.3%.

With `CC1(C)S[C@@H]2[C@H](NC(=O)Cc3ccccc3)C(=O)N2[C@H]1C(=O)O` [PENICILLIN G] the MIC50 (Streptococcus pyogenes [3]) was no more than 0.015 µg/mL, the MIC90 (Streptococcus pyogenes [3]) was no more than 0.015 µg/mL and the Activity (Streptococcus pyogenes [4]) was 0%. The Activity (Streptococcus pneumoniae [14]) was 99.8%, the MIC50 (Streptococcus pneumoniae [16]) was no more than 0.015 µg/mL and the MIC90 (Streptococcus pneumoniae [16]) was 0.5 µg/mL (≈ 1.5 µM). The Activity (Streptococcus pneumoniae [18]) was 0%, the Activity (Streptococcus pyogenes [10]) was 100% and the MIC50 (Streptococcus pneumoniae [21]) was no more than 0.015 µg/mL. It also gave an MIC90 (Streptococcus pneumoniae [21]) of 0.5 µg/mL (≈ 1.5 µM), an Activity (Streptococcus pneumoniae [22]) of 77.1% and an Activity (Streptococcus pneumoniae [23]) of 0.9%.
